B1: Phenylethanolamine N-methyltransferase (Bos taurus), P10938 (protein)
chain: MSGTDRSQAAGAVPDSDPGLAAVSSAYQRFEPRAYLRNNYAPPRGDLSCPDGVGPWKLRCLAQTFATGEVSGRTLIDIGSGPTIYQLLSACAHFEDITMTDFLEVNRQELRLWLREEPGAFDWSVYSQHVCLIEGKGESWQEKECQLRARVKRILPIDVHRPQPLGAGGLAPLPADALVSAFCLEAVSPDLASFQRALDHITTLLRPGGHLLLIGALEESWYLAGEARLAVVPVREEEVREALVRTATRCGICARTPMPAHLQTGVDDVKGIFFTRAQKKVGV

Columns and labels:
[1] = biological target: T1, Phenylethanolamine N-methyltransferase (Bos taurus, UniProt P10938); assay: Compound was tested in vitro inhibition of phenylethanolamine N-methyl-transferase (PNMT) activity using radiochemical assay
T1 sequence (P10938 whole entry): B1 chain

[2] = Vmax of compound was measured; type: ADME
[3] = substrate: N[C@@H]1CC2C[C@@H]1c1ccccc12; assay: (§1) Compound was tested in vitro for PNMT activity using radiochemical assay.
Summary of the method: (§2)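 Bovine adrenal PNMT, partially purified through the isoelectric precipitation step. Compounds were tested as hydrobromide salts. Radiochemical assay used phosphate buffer at pH 8.0, unlabeled AdoMet (10 μM stock) plus [methyl-³H]AdoMet, and 30 min incubation at 37 °C. Reactions were quenched with borate at pH 10 and extracted into toluene/isoamyl alcohol (7:3), then scintillation-counted.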

[4] = substrate: N[C@@H]1CC2CCC1c1ccccc12; assay: as §1; summary of the method: as §2
[5] = substrate: N[C@@H]1CC2CC1c1cc(O)c(O)cc12; assay: as §1; summary of the method: as §2

Molecule | Ki [1] [µM] | Vmax [2] [nM/mg/min] | also measured
N[C@@H]1CC2CC1c1c(O)cccc12 (stereo not given in full) | 3000 |  | 
N[C@@H]1C2CCC1c1c(O)cccc12 (stereo not given in full) | 4000 |  | 
N[C@@H]1CC2CC1c1ccc(O)cc12 (stereo not given in full) | 304 |  | 
N[C@@H]1CC2CC1c1cc(O)c(O)cc12 (stereo not given in full) | 487 | 0.44 | 
N[C@@H]1CC2CC1c1cccc(O)c12 (stereo not given in full) | 10000 |  | 
N[C@@H]1CC2CCC1c1ccccc12 (stereo not given in full) | 258 | 0.61 | 
N[C@@H]1CC2CC1c1cc(O)ccc12 (stereo not given in full) | 1110 |  | 
N[C@@H]1C2CCC1c1cc(O)ccc12 (stereo not given in full) | 108 |  | 
N[C@@H]1CC2C[C@@H]1c1ccccc12 | 479 | 0.08 | 
B1 |  |  | Km [3]: 192 µM; Km [4]: 81 µM; Km [5]: 686 µM

Reference: ChEMBL document CHEMBL1123238, “Binding requirements of phenolic phenylethylamines in the benzonorbornene skeleton at the active site of phenylethanolamine N-methyltransferase” (J Med Chem, 1986)
